Key:
[1] = Drug degradation in phosphate citric acid buffer at pH 7.4 at 37 degC at 0.5 mM by HPLC-UV analysis; assay type: physicochemical; conditions: pH 7.4, 500 µM
Summary of the method: (§1)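 Aliquots over time quenched to pH 1.5 with HCl, quantified by HPLC against standard curves (peak area ratio to DMPA). k from slope of ln(C/Co) versus time, pseudo-first-order; half-life derived.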

[2] = Half life of the compound in 0.5M phosphate citric acid buffer at 0.5 mM at pH 7.4 at 37 degC by HPLC-UV analysis; assay type: ADME; summary of the method: as §1
[3] = Stability of compound in 0.5M phosphate citric acid buffer assessed as autoxidative conversion at 0.1 mM at pH 7.4 at 37 degC for 90 mins by HPLC-UV analysis; assay type: physicochemical; conditions: pH 7.4, 1.5 h, 100 µM
Summary of the method: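 Incubated 90 min at 37 °C. Dibenzocyclooctadiene formation monitored by HPLC, with products examined by MS and NMR. NDGA served as positive control.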

[4] = Stability of compound assessed as level of starting material at 37 degC for 6 hrs in presence of 20 fold excess of glutathione; assay type: physicochemical; conditions: read-out: Stability
Summary of the method: (§2)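 Substrate and DMPA internal standard, 0.5 mM each, incubated in phosphate–citrate buffer (0.5 M, pH 7.4) at 37 °C for 6 h with or without 20-fold excess glutathione. Samples acidified to pH 1.5 and analysed directly by HPLC and ESI-MS. Relative percentage of starting material, cyclised product and adduct reported.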

[5] = Stability of compound assessed as level of starting material at 37 degC for 6 hrs in absence of glutathione; assay type: physicochemical; conditions: read-out: Stability; summary of the method: as §2
[6] = Stability of compound assessed as formation of 5,6,7,8-Tetrahydro-dibenzo[a,c]cyclooctene-2,3,10,11-tetraol in phosphate citric acid buffer at pH 7.4 at 37 degC by HPLC-UV analysis relative to NDGA; assay type: physicochemical
Summary of the method: (§3)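 Formation rate of the dibenzocyclooctadiene inferred from loss of the parent substrate (0.5 mM, DMPA internal standard) in phosphate–citric acid buffer (0.5 M, pH 7.4) at 37 °C. Aliquots acidified to pH 1.5 with HCl and analysed by HPLC; first-order k from ln(C/Co) versus time, relative rate versus NDGA.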

[7] = Drug degradation in 0.5M phosphate citric acid buffer at 0.5 mM at pH 7.4 at 37 degC by HPLC-UV analysis; assay type: physicochemical; conditions: pH 7.4, 500 µM; summary of the method: as §1
[8] = Stability of compound assessed as formation of 5,6,7,8-Tetrahydro-dibenzo[a,c]cyclooctene-2,3,10,11-tetraol in phosphate citric acid buffer at pH 7.4 at 37 degC by HPLC-UV analysis; assay type: physicochemical; summary of the method: as §3
[9] = Stability of compound in 0.5M phosphate citric acid buffer assessed as drug degradation at 0.5 mM at pH 7.4 at 37 degC for 48 hrs by HPLC-UV analysis; assay type: physicochemical; conditions: read-out: Drug degradation; summary of the method: as §1
[10] = Drug degradation in phosphate citric acid buffer at pH 7.4 at 37 degC by HPLC-UV analysis relative to cNDGA; assay type: physicochemical
Summary of the method: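 Cyclised dibenzocyclooctadiene derivative (0.5 mM) with DMPA internal standard incubated in phosphate–citric acid buffer (0.5 M, pH 7.4) at 37 °C; aliquots acidified to pH 1.5 and parent loss followed by HPLC. First-order rate constant from ln(C/Co) versus time, expressed relative to cNDGA.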

[11] = Stability of compound assessed as formation of cNDGA in phosphate citric acid buffer at pH 7.4 at 37 degC by HPLC-UV analysis; assay type: physicochemical; summary of the method: as §3
[12] = Dissociation constant, pKa of compound; assay type: physicochemical

SMILES | half-life at 500 µM [2] [h] | Drug metabolism [3] | K [7] [×10⁻⁵ /s] | other results
CC1Cc2cc(O)c(O)cc2-c2cc(O)c(O)cc2CC1C (centres undefined) | – | – | – | K [1]: 0.47 ×10⁻⁵ /s
Oc1ccc(CCCCc2ccc(O)c(O)c2)cc1O | 1.47 | metabolite_detected | 13.1 | remaining at 6 h [4]: 95.5%; remaining at 6 h [5]: 8.52%; Ratio [6]: 3.1; K [8]: 8.7 ×10⁻⁵ /s
CC(Cc1ccccc1)C(C)Cc1ccc(O)c(O)c1 (centres undefined) | 4.22 | metabolite_detected | 4.56 | –
COc1cc(CC(C)C(C)Cc2ccccc2)ccc1O (centres undefined) | 5.49 | metabolite_detected | 3.5 | –
CC(Cc1cccc(O)c1)C(C)Cc1cccc(O)c1 (centres undefined) | – | metabolite_detected | – | degraded at 48 h, 500 µM [9]: < 5%
COc1ccc(CC(C)C(C)Cc2ccc(OC)c(O)c2)cc1O (centres undefined) | 4.68 | metabolite_detected | 4.11 | –
Oc1cc2c(cc1O)-c1cc(O)c(O)cc1CCCC2 | – | – | – | Ratio [10]: 3.7; K [1]: 1.75 ×10⁻⁵ /s
COc1ccc(CC(C)C(C)Cc2ccc(O)c(O)c2)cc1OC (centres undefined) | 4.62 | metabolite_detected | 4.16 | –
COc1cc(CC(C)C(C)Cc2ccc(O)c(OC)c2)ccc1O (centres undefined) [DIHYDROGUAIARETIC ACID] | 6.7 | metabolite_detected | 2.87 | –
CC(Cc1ccc(O)c(O)c1)C(C)Cc1ccc(O)c(O)c1 (centres undefined) [NORDIHYDROGUAIARETIC ACID] | 3.94 | metabolite_detected | 4.88 | K [11]: 2.78 ×10⁻⁵ /s; pKa [12]: 9.3; remaining at 6 h [4]: 87.1%; remaining at 6 h [5]: 66.9%

Reference: ChEMBL document CHEMBL3627654, “Ring substitution influences oxidative cyclisation and reactive metabolite formation of nordihydroguaiaretic acid analogues” (Bioorg Med Chem, 2015)
